PGC1a acetyl inh: modulators of PGC1a acetylation. U2OS PGC1a acetylation, AlphaScreen anti-acetyl-lysine; with virally co-expressed GCN5 acetyltransferase. inhibition, % at 15.6 µM. actives 0.17% (n = 350,000). AID 651687;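 active = every replicate shows inhibition of at least 40%; inconclusive = mean inhibition at least 40% but some replicate below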
EWS-Fli block: EWS/Fli transcriptional activity inhibition; A673 NR0B1-luciferase reporter, viability-normalised; actives 0.67% (n = 350,000); inhibition, % at 12.6 µM; AID 651661;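 active = mean inhibition of at least 50% after viability correction, with every replicate also passing that limit; inconclusive = mean reaches 50% but only one of two replicates passes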;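 note: firefly luciferase signal divided by Alamar Blue viability fluorescence both relative to DMSO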
HIV Env fusion: inhibitors of HIV Env-mediated cell fusion; HeLa-JRFL Env/CEM21 cell fusion, luciferase; actives 1.1% (n = 360,000); inhibition, % at 12.3 µM;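 active = mean replicate inhibition score of at least 50 and every replicate individually at or above 50; inconclusive = only one of the two criteria met; inactive = mean below 50 and not all replicates reaching 50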
FN deposit inh: fibronectin deposition inhibition; AH1F fibroblasts, Alexa488-fibronectin deposition fluorescence, overnight; inhibition, % at 12.6 µM; actives 0.086% (n = 350,000);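 active = mean inhibition across replicates of 30% or more, regardless of how many single replicates reach that level; inconclusive = mean under 30% yet at least half of replicates reach 30%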
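Test system: AH1F fibroblast monolayer depositing Alexa488-labelled fibronectin into matrix. Input: 10000 cells per well. Technique: fluorescence, ex 485 nm, em 525 nm. Buffer or medium: DMEM plus 2% serum, read in PBS. Timing: 1 h cell adhesion before compound, then overnight fibronectin incubation. Compound: single dose, pinned. Read-out basis: inhibition from reduced deposited-fibronectin fluorescence.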
PAX8 inh HTS: lowers PAX8-driven luciferase in RMG-I cells; RMG-I TPO-luciferase reporter, SteadyGlo, 24 h; inhibition, % at 12.6 µM; actives 1.2% (n = 360,000); AID 652154;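 active = mean replicate inhibition at least 60% with every replicate also reaching 60%; inconclusive = only one of the two criteria is met; inactive = mean below 60% and not all replicates reaching 60%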;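 note: luciferase light reporting Pax8 driven TPO promoter activity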
CFTR F508del cor: CFTR F508del correction in bronchial cells; AID 720511; CFBE cells, YFP halide quenching; stimulated with forskolin plus potentiator P3; % fluorescence drop versus neutral controls; actives 0.36% (n = 350,000); activity (quench increase), % at 7.58 µM;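 active = mean added fluorescence quench of at least 8% versus neutral control, with both replicates also reaching 8%; inconclusive = only one of the mean or replicate conditions met; inactive = mean below 8% and not both replicates reaching 8%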;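 note: cells transiently co-express mutant CFTR-F508del with the halide-sensitive YFP; corrector assay measuring rescue of mutant channel to the surface after 24 h compound exposure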
Large screens that a line does not name were inactive; ! = repeats disagree; [ ] = remark or other dose. In the library only some 2.3% were active in any assay of this set; here they are far more common.

C[C@H](NC(=O)c1ncn2c1c(=O)[nH]c1ccc(Br)cc12)c1ccccc1	HIV Env fusion 57 (no result: PGC1a acetyl inh)
Nc1nc(NCCO)nc(NCc2ccccc2)c1[N+](=O)[O-]	none (no result: EWS-Fli block, HIV Env fusion, FN deposit inh, PAX8 inh HTS, CFTR F508del cor)
COc1cccc(/C=C2\SC(=S)N(CCC(=O)NCCc3ccc(O)cc3)C2=O)c1	PAX8 inh HTS 100 (no result: EWS-Fli block)
CCn1cc([N+](=O)[O-])c(C(=O)Nc2ccc3c(c2)OCCO3)n1	none (no result: EWS-Fli block, HIV Env fusion, FN deposit inh, PAX8 inh HTS, CFTR F508del cor)
O=C(Cc1ccc(NC(=O)C2CCCN(C(=O)C3CCCCC3)C2)cc1)Nc1ccc(C(=O)N2CCOCC2)cc1 (stereo unspecified)	none
Cc1ccc(S(=O)(=O)NCC[C@H]2CC[C@@H](NC(=O)CC3CC3)[C@@H](CO)O2)cc1	none
Cc1ccc(S(=O)(=O)Nc2ccc3c(c2)C(=O)N([C@H](C)CO)C[C@@H](C)[C@@H](CN(C)Cc2ccc(C(F)(F)F)cc2)OCCCC[C@@H](C)O3)cc1	HIV Env fusion 69[16.7 µM], PAX8 inh HTS 87
CO[C@H]1CN(C)C(=O)c2cc(NC(=O)c3ccc(-c4ccccc4)cc3)ccc2OC[C@@H](C)NC[C@@H]1C	PAX8 inh HTS 112 (no result: HIV Env fusion)
O=C(CC1CC1)N[C@@H]1CC[C@H](CCNS(=O)(=O)c2ccc(F)cc2)O[C@H]1CO	none
O=C(C[C@@H]1C=C[C@@H](NS(=O)(=O)c2ccccc2)[C@H](CO)O1)NCc1ccccc1F	none (no result: FN deposit inh)
CO[C@@H]1CN(C)C(=O)c2ccc(NC(=O)c3nc4ccccc4s3)cc2OC[C@@H](C)N(Cc2ccncc2)C[C@H]1C	none (no result: HIV Env fusion)
C[C@@H]1CN([C@@H](C)CO)C(=O)c2cc(NC(=O)Nc3cccc4ccccc34)ccc2O[C@@H](C)CCCCO[C@@H]1CN(C)Cc1ccccc1	none
CC#CCOCC1CNC(=O)O1 (stereo unspecified)	CFTR F508del cor 18
O=C(C[C@@H]1C[C@H]2c3cc(NC(=O)Nc4ccccc4F)ccc3O[C@H]2[C@@H](CO)O1)NCc1ccc(Oc2ccccc2)cc1	none (no result: PGC1a acetyl inh, EWS-Fli block, HIV Env fusion, PAX8 inh HTS, CFTR F508del cor)
C[C@@H]1CN([C@H](C)CO)C(=O)c2cc(NC(=O)Nc3ccc(C(F)(F)F)cc3)ccc2O[C@@H](C)CCCCO[C@@H]1CN(C)C(=O)Cc1ccccc1	PAX8 inh HTS 72 (no result: PGC1a acetyl inh, FN deposit inh)
Cc1ccc(S(=O)(=O)Nc2ccc3c(c2)C(=O)N([C@@H](C)CO)C[C@H](C)[C@@H](CN(C)Cc2ccc(C(F)(F)F)cc2)OCCCC[C@H](C)O3)cc1	PAX8 inh HTS 80
COCCNC(=O)C[C@H]1C[C@H]2c3cc(N(C)C)ccc3O[C@H]2[C@@H](CO)O1	none (no result: FN deposit inh)
CCCCCCCCN1C(=O)[C@@H](CC(=O)N2CCN(C(=O)c3ccco3)CC2)C[C@@]2(C(=O)OC)C1=C[C@H](C1CCCC1)O[C@@H]2C	PAX8 inh HTS 73 (no result: PGC1a acetyl inh)
O=C1C=CCCN1C(=O)/C=C/c1ccccc1Cl	PGC1a acetyl inh 73, EWS-Fli block 62 (no result: FN deposit inh)
COC(=O)c1sccc1NC(=O)c1c(-c2ccccc2)noc1C	none (no result: PGC1a acetyl inh, EWS-Fli block, CFTR F508del cor)
C=CC(=O)Nc1sc2c(c1C(N)=O)CCCC2	PAX8 inh HTS 80 (no result: PGC1a acetyl inh)
COc1ccc(-c2ccc3c(c2)[C@H]2[C@H](CCN2S(=O)(=O)c2ccc(OC)cc2)[C@H](CO)N3C)cc1	PAX8 inh HTS 95, CFTR F508del cor inconclusive (no result: HIV Env fusion)
Cc1noc(C)c1S(=O)(=O)N(CC(=O)Nc1ccc2c(c1)OCO2)c1ccc(C(C)C)cc1	none
CC(C)CC#Cc1cnc2c(c1)C(=O)N([C@@H](C)CO)C[C@@H](C)[C@@H](CN(C)C(=O)c1ccc(F)cc1)O2	none (no result: PAX8 inh HTS)
CO[C@H]1CN(C)C(=O)c2ccc(NS(=O)(=O)c3cccc(F)c3)cc2OC[C@H](C)NC[C@H]1C	none (no result: PAX8 inh HTS)
Cc1cccc(S(=O)(=O)N2CCCCN3[C@H](CO)[C@H](c4ccc(C#C[C@H](C)O)cc4)[C@H]3C2)c1	PAX8 inh HTS 86 (no result: HIV Env fusion, FN deposit inh)
CC(C)(C)OC(=O)NCCCC[C@H](NC(=O)c1nc[nH]c1C(=O)NC(c1ccccc1)c1ccccc1)C(=O)OC(C)(C)C	PAX8 inh HTS 80 (no result: PGC1a acetyl inh)
C[C@@H]1CN([C@@H](C)CO)C(=O)c2c(c3ccccc3n2C)-c2ccccc2CO[C@H]1CN(C)Cc1cccc(C(F)(F)F)c1	HIV Env fusion 57[16.7 µM] (no result: PAX8 inh HTS)
CC(C)NC(=O)N(C)C[C@@H]1Oc2c(NS(=O)(=O)c3cn(C)cn3)cccc2C(=O)N([C@H](C)CO)C[C@@H]1C	none (no result: PAX8 inh HTS)
CCC(=O)Nc1ccc2c(c1)C(=O)N(C)[C@H]1CC[C@H](CC(=O)NCCc3ccncc3)O[C@@H]1CO2	none (no result: PGC1a acetyl inh, EWS-Fli block, HIV Env fusion, PAX8 inh HTS, CFTR F508del cor)
O=C1c2ccccc2C(=O)N1CCCCN(C(=O)c1ccc([N+](=O)[O-])cc1)c1ccc(Cl)cc1	none (no result: EWS-Fli block, PAX8 inh HTS, CFTR F508del cor)
C[C@@H]1CN([C@@H](C)CO)C(=O)c2cc(NC(=O)CCCN(C)C)ccc2O[C@@H](C)CCCCO[C@H]1CN(C)Cc1ccc(C(F)(F)F)cc1	none (no result: FN deposit inh, PAX8 inh HTS)
CCCNC(=O)N1CCC2(CC1)CN(C(=O)NC(C)C)[C@@H](CO)c1c2c2ccc(OC)cc2n1C	none (no result: HIV Env fusion, FN deposit inh)
C[C@@H]1CN([C@@H](C)CO)S(=O)(=O)c2ccc(C3=CCCC3)cc2O[C@H]1CN(C)C(=O)Cc1ccncc1	none
C[C@H]1CCCCO[C@@H](CN(C)C(=O)Nc2ccc(C(F)(F)F)cc2)[C@@H](C)CN([C@@H](C)CO)C(=O)c2cc(NC(=O)c3ccncc3)ccc2O1	none
CCOc1cc(S(=O)(=O)N(Cc2ccccc2)Cc2ccccc2)c(OCC)cc1-n1cnnn1	HIV Env fusion 63 (no result: EWS-Fli block, FN deposit inh, PAX8 inh HTS, CFTR F508del cor)
CC(=O)N1[C@@H](CO)[C@@H](c2ccc(C3=CCCC3)cc2)[C@@H]1CNC(=O)CN(C)C	none (no result: HIV Env fusion)
CCCCCCCCN1C(=O)[C@@H](CC(=O)NCc2cccc3ccccc23)C[C@@]2(C(=O)OC)C1=C[C@H](C(C)(C)C)O[C@@H]2C	HIV Env fusion 63 (no result: PGC1a acetyl inh)
CCN(C(=O)COC(=O)c1cc(-c2ccccc2)nc2c1c(C)nn2-c1ccc(C)cc1)C1CCS(=O)(=O)C1 (stereo unspecified)	CFTR F508del cor 8.2 (no result: PGC1a acetyl inh, FN deposit inh)
CCCNC(=O)Nc1ccc2c(c1)OC[C@H](C)N(C(=O)C1CC1)C[C@@H](C)[C@H](OC)CN(C)C2=O	none (no result: PGC1a acetyl inh, HIV Env fusion)
COc1ccccc1NC(=S)Nc1cccc2cnccc12	HIV Env fusion 58.3 (no result: PGC1a acetyl inh)
C[C@@H]1CCCCO[C@H](CN(C)S(=O)(=O)c2ccc(Cl)cc2)[C@@H](C)CN([C@@H](C)CO)C(=O)c2cc(NC(=O)Nc3cccc4ccccc34)ccc2O1	none
CN(CC1CCCO1)S(=O)(=O)c1ccc(C(=O)Nc2nc3cc4c(cc3s2)OCO4)cc1 (stereo unspecified)	HIV Env fusion 57 (no result: PGC1a acetyl inh, FN deposit inh)
O=C1/C(=C\c2ccc(O)cc2)SC(=S)N1Cc1ccccc1	CFTR F508del cor 26 (no result: PGC1a acetyl inh)
CN1C(=O)c2cc(NC(=O)Nc3ccc(F)cc3)ccc2OC[C@H]2O[C@@H](CC(=O)NC3CCC3)CC[C@H]21	PAX8 inh HTS 62 (no result: HIV Env fusion)
